Assays:
[1] = Cytotoxicity against human CCD-112CoN cells; assay type: cell-based; details: read-out: ED50 (the source's name)
[2] = biological target: Transcription factor p65 (Homo sapiens) (UniProt Q04206); assay: Inhibition of NF-kappaB p65 (unknown origin) by ELISA
[3] = test system: HT-29; assay: Cytotoxicity against human HT-29 cells; assay type: functional; details: read-out: ED50 (the source's name)
Procedure, shortened: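 HT-29 human colon cancer cells, run by a previously described protocol on all isolates. Growth inhibition was reported as ED50, and a positive control compound was run alongside.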

Transcription factor p65 (Homo sapiens), sequence (Q04206 whole entry): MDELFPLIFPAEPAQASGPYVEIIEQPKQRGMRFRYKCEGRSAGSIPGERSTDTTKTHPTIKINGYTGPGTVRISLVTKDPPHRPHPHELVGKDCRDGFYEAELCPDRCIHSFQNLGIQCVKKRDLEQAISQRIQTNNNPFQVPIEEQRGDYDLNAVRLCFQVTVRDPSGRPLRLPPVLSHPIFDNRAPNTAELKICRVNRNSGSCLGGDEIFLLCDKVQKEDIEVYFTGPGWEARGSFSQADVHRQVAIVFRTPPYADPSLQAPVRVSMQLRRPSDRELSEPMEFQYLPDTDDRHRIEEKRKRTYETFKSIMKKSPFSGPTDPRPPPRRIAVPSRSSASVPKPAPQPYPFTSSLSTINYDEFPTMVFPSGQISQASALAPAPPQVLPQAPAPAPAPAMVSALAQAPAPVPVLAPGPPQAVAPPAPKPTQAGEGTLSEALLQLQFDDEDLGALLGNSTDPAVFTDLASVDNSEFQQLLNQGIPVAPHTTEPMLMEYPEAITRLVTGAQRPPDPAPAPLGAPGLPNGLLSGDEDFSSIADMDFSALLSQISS

Work on COC(=O)[C@H]1[C@@H](O)[C@@]2(O)c3c(OC)cc(OC)cc3O[C@@]2(c2ccc3c(c2)OCO3)[C@@H]1c1ccccc1 yielded a CC50 [1] greater than 50 µM, an ED50 [2] of 3.54 µM and an EC50 ([3]; Homo sapiens, HT-29) of 0.002 µM.
COC(=O)[C@H]1[C@@H](OC=O)[C@@]2(O)c3c(OC)cc(OC)cc3O[C@@]2(c2ccc3c(c2)OCO3)[C@@H]1c1ccccc1 gave a CC50 [1] greater than 50 µM and an EC50 ([3]; Homo sapiens, HT-29) of 0.056 µM.
For COC(=O)[C@H]1[C@@H](O)[C@@]2(OC)c3c(OC)cc(OC)cc3O[C@@]2(c2ccc(OC)cc2)[C@@H]1c1ccccc1, the CC50 [1] was greater than 50 µM, the ED50 [2] was greater than 20 µM and the EC50 ([3]; Homo sapiens, HT-29) was 4.9 µM.
CC(C)[C@H]1CC[C@]2(C)C(=O)CCC(C=O)=C[C@H]12 gave an ED50 [2] of 0.005 µM and an EC50 ([3]; Homo sapiens, HT-29) greater than 20 µM.
CC1=CC(=O)CC(C)(C)[C@H]1CC[C@H](O)CO showed an ED50 [2] greater than 20 µM and an EC50 ([3]; Homo sapiens, HT-29) greater than 10 µM.
C=C(CC[C@@H](CO)[C@H]1CC[C@@]2(C)[C@@H]3CC[C@H]4C(C)(C)[C@@H](O)CC[C@@]45C[C@@]35CC[C@]12C)C(C)C gave an ED50 [2] greater than 20 µM and an EC50 ([3]; Homo sapiens, HT-29) greater than 10 µM.
Work on COc1ccc(-c2oc3cc(OC)cc(OC)c3c(=O)c2O)cc1 yielded an ED50 [2] greater than 20 µM and an EC50 ([3]; Homo sapiens, HT-29) greater than 10 µM.
In the case of COc1ccc([C@@]23Oc4cc(OC)cc(OC)c4[C@]2(OC)[C@H](O)C[C@H]3c2ccccc2)cc1, the ED50 [2] is reported as greater than 20 µM and the EC50 ([3]; Homo sapiens, HT-29) is reported as greater than 10 µM.
COc1cc(OC)c2c(c1)O[C@@]1(c3ccc4c(c3)OCO4)[C@H](c3ccccc3)C[C@@H](O)[C@@]21OC showed a CC50 [1] greater than 50 µM, an ED50 [2] greater than 20 µM and an EC50 ([3]; Homo sapiens, HT-29) of 0.96 µM.
In the case of COC(=O)[C@H]1[C@@H](O)[C@@]2(OC)c3c(OC)cc(OC)cc3O[C@@]2(c2ccc3c(c2)OCO3)[C@@H]1c1ccccc1, the CC50 [1] is reported as greater than 50 µM, the ED50 [2] is reported as greater than 20 µM and the EC50 ([3]; Homo sapiens, HT-29) is reported as 4.7 µM.
Compound COc1cc(OC)c2c(c1)O[C@@]1(c3ccc4c(c3)OCO4)[C@H](c3ccccc3)C[C@@H](O)[C@@]21O has a CC50 [1] greater than 50 µM, an ED50 [2] of 0.33 µM and an EC50 ([3]; Homo sapiens, HT-29) of 0.0067 µM.
Work on COC(=O)[C@H]1[C@@H](OC=O)[C@@]2(O)c3c(OC)cc(OC)cc3O[C@@]2(c2ccc(OC)cc2)[C@@H]1c1ccccc1 yielded a CC50 [1] greater than 50 µM, an ED50 [2] greater than 20 µM and an EC50 ([3]; Homo sapiens, HT-29) of 0.019 µM.
In the case of COc1ccc([C@]23Oc4cc(OC)cc(OC)c4[C@](O)(C2O)[C@@H](c2ccccc2)[C@@H]3C(=O)NCCCCNC(=O)/C(C)=C/CO)cc1 (stereo in doubt; 1) [listing 1 of 2 here], the EC50 [3] is reported as greater than 10 µM.
Compound COc1ccc([C@]23Oc4cc(OC)cc(OC)c4[C@](O)(C2O)[C@@H](c2ccccc2)[C@@H]3C(=O)NCCCCNC(=O)/C(C)=C/CO)cc1 (stereo in doubt; 1) [listing 2 of 2 here] has an ED50 [2] greater than 20 µM.
COc1ccc([C@]23Oc4cc(OC)cc(OC)c4[C@](O)(C2O)[C@@H](c2ccccc2)[C@@H]3C(=O)NCCCCNC(=O)/C(C)=C/CO)cc1 (stereo in doubt; 2) [listing 1 of 2 here] gave a CC50 [1] greater than 50 µM and an EC50 [3] of 0.46 µM.
Compound COc1ccc([C@]23Oc4cc(OC)cc(OC)c4[C@](O)(C2O)[C@@H](c2ccccc2)[C@@H]3C(=O)NCCCCNC(=O)/C(C)=C/CO)cc1 (stereo in doubt; 2) [listing 2 of 2 here] has an ED50 [2] of 2.4 µM.
COC(=O)[C@H]1[C@@H](O)[C@@]2(O)c3c(OC)cc(OC)cc3O[C@@]2(c2ccc(OC)cc2)[C@@H]1c1ccccc1 [AGLAFOLIN] showed a CC50 [1] greater than 50 µM, an ED50 [2] greater than 20 µM and an EC50 ([3]; Homo sapiens, HT-29) of 0.012 µM.
CC(C)=C[C@H](O)[C@@H](O)[C@@H](CO)[C@H]1CC[C@@]2(C)[C@@H]3CC[C@H]4C(C)(C)[C@@H](O)CC[C@@]45C[C@@]35CC[C@]12C [ARGENTEANOL] gave an ED50 [2] greater than 20 µM and an EC50 ([3]; Homo sapiens, HT-29) greater than 10 µM.
CC1(C)[C@H](O)CC[C@]2(C)[C@H]3CC[C@@H]4[C@@H]([C@]5(C)CCC(=O)O5)CC[C@@]4(C)[C@]3(C)CC[C@@H]12 [CABRALEAHYDROXYLACTONE] gave an ED50 [2] greater than 20 µM and an EC50 ([3]; Homo sapiens, HT-29) greater than 10 µM.
Compound COc1ccc([C@@]23Oc4cc(OC)cc(OC)c4[C@]2(O)[C@H](O)[C@H](C(N)=O)[C@H]3c2ccccc2)cc1 [DIDESMETHYLROCAGLAMIDE] has a CC50 [1] greater than 50 µM, an ED50 [2] greater than 20 µM and an EC50 ([3]; Homo sapiens, HT-29) of 0.021 µM.
CC1=CC(O)N(CCCCNC(=O)/C=C/c2ccccc2)C1=O (configuration not stated) [GIGANTAMIDE A] gave an ED50 [2] greater than 20 µM and an EC50 ([3]; Homo sapiens, HT-29) greater than 10 µM.
Compound CC(=O)O[C@H]1C(=O)[C@@]2(C)[C@H]([C@H](OC(=O)c3ccccc3)[C@]3(O)C[C@H](OC(=O)[C@H](O)[C@@H](NC(=O)c4ccccc4)c4ccccc4)C(C)=C1C3(C)C)[C@]1(OC(C)=O)CO[C@@H]1C[C@@H]2O [PACLITAXEL] has a CC50 [1] of 23 µM and an EC50 ([3]; Homo sapiens, HT-29) of 0.001 µM.
For CC(C)=CC(=O)[C@@H](O)[C@@H](C)[C@H]1CC[C@@]2(C)[C@@H]3CC[C@H]4C(C)(C)[C@@H](O)CC[C@@]45C[C@@]35CC[C@]12C [PERVIRIDISINOL A], the ED50 [2] was greater than 20 µM and the EC50 ([3]; Homo sapiens, HT-29) was greater than 10 µM.
Compound CC(C)=C[C@H]1OC[C@@H]([C@H]2CC[C@@]3(C)[C@@H]4CC[C@H]5C(C)(C)[C@@H](O)CC[C@@]56C[C@@]46CC[C@]23C)[C@@H]1O [PERVIRIDISINOL B] has an ED50 [2] greater than 20 µM and an EC50 ([3]; Homo sapiens, HT-29) greater than 10 µM.
Work on C=C(CC[C@@H](CO)[C@H]1CC[C@@]2(C)[C@@H]3CC[C@H]4[C@H](C)[C@@H](O)CC[C@@]45C[C@@]35CC[C@]12C)C(C)C [PERVIRIDISINOL C] yielded an ED50 [2] greater than 20 µM and an EC50 ([3]; Homo sapiens, HT-29) greater than 10 µM.
With COc1ccc([C@@]23Oc4cc(OC)cc(OC)c4[C@]2(O)[C@H](O)[C@H](C(=O)N(C)C)[C@H]3c2ccccc2)cc1 [ROCAGLAMIDE] the CC50 [1] was greater than 50 µM and the EC50 ([3]; Homo sapiens, HT-29) was 0.005 µM.
COc1ccc([C@@]23Oc4cc(OC)cc(OC)c4[C@]2(O)[C@H](O)C[C@H]3c2ccccc2)cc1 [ROCAGLAOL] showed a CC50 [1] greater than 50 µM, an ED50 [2] of 0.005 µM and an EC50 ([3]; Homo sapiens, HT-29) of 0.0007 µM.
With COc1cc2ccc(=O)oc2cc1O [SCOPOLETIN] the ED50 [2] was greater than 20 µM and the EC50 ([3]; Homo sapiens, HT-29) was greater than 10 µM.

Source: ChEMBL document CHEMBL2331500, “Bioactive flavaglines and other constituents isolated from Aglaia perviridis” (J Nat Prod, 2013)
